From ChEMBL document CHEMBL3526053, “Species-dependent uptake of glycylsarcosine but not oseltamivir in Pichia pastoris expressing the rat, mouse, and human intestinal peptide transporter PEPT1” (Drug Metab Dispos, 2012)

Experiments:
Assay type in all cases: ADME
[1] = target: T1, Solute carrier family 15 member 1 (Mus musculus, UniProt Q9JIP7); assay: Drug uptake in Pichia pastoris GS115 expressing mouse recombinant PEPT1 at 5 uM after 30s by dual-channel liquid scintillation counting analysis in presence of cefadroxil relative to control; details: 0.5 min
T1 sequence (Q9JIP7 whole entry): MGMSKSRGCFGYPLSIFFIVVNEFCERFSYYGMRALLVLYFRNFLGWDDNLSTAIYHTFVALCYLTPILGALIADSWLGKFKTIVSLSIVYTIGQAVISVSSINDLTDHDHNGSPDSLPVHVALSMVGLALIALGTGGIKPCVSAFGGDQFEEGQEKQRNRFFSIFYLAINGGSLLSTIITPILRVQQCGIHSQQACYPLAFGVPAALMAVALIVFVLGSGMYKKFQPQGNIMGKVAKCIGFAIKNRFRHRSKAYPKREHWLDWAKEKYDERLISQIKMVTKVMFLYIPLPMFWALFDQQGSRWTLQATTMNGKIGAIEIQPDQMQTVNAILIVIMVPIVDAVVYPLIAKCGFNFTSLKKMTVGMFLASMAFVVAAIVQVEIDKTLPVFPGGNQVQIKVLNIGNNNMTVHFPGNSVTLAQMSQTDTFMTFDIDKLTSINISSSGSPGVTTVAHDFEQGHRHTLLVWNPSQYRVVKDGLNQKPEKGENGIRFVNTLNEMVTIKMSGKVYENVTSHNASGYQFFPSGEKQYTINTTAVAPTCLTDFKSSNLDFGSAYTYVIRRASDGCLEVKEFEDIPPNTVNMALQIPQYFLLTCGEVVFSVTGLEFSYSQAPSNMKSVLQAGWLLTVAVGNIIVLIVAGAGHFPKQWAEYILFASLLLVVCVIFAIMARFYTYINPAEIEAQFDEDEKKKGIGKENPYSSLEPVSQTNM
Procedure, shortened: (§1)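 [3H]GlySar 5.0 µM final, 30-s uptake at 24°C in 100 mM potassium phosphate pH 6.5, with or without a potential inhibitor at 10 mM. Cells are methanol-induced transformants. Values are vector-subtracted and expressed as percent of buffer control. Mean ± SE (n=3). ANOVA with Dunnett's test.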

[2] = target: T2, Solute carrier family 15 member 1 (Homo sapiens, UniProt P46059); assay: Drug uptake in Pichia pastoris GS115 expressing human recombinant PEPT1 at 5 uM after 30s by dual-channel liquid scintillation counting analysis in presence of glycine relative to control; details: 0.5 min; procedure, shortened: as §1
T2 sequence (P46059 whole entry): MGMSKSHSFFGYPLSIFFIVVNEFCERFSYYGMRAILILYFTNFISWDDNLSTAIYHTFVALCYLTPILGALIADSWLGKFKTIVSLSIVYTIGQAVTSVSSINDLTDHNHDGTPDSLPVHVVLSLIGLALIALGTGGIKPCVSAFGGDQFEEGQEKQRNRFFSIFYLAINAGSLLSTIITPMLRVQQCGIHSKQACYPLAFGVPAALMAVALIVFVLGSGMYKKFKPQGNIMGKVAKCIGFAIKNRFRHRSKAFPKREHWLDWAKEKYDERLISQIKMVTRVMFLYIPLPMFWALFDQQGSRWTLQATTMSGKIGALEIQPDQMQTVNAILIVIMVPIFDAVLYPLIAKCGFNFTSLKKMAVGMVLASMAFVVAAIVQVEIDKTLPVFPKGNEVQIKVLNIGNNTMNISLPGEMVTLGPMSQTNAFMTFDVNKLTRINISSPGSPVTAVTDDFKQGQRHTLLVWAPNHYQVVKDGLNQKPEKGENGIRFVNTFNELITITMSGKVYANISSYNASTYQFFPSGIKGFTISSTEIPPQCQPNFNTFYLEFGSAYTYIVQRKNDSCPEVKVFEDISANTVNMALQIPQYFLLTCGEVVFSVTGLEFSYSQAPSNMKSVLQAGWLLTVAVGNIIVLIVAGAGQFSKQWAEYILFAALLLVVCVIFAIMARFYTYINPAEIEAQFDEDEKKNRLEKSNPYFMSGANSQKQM

[3] = target: T1, Solute carrier family 15 member 1; assay: Drug uptake in Pichia pastoris GS115 expressing mouse recombinant PEPT1 at 5 uM after 30s by dual-channel liquid scintillation counting analysis in presence of GlyPro relative to control; details: 0.5 min; procedure, shortened: as §1
[4] = target: T3, Solute carrier family 15 member 1 (Rattus norvegicus, UniProt P51574); assay: Drug uptake in Pichia pastoris GS115 expressing rat recombinant PEPT1 at 5 uM after 30s by dual-channel liquid scintillation counting analysis in presence of glycine relative to control; details: 0.5 min
T3 sequence (P51574 whole entry): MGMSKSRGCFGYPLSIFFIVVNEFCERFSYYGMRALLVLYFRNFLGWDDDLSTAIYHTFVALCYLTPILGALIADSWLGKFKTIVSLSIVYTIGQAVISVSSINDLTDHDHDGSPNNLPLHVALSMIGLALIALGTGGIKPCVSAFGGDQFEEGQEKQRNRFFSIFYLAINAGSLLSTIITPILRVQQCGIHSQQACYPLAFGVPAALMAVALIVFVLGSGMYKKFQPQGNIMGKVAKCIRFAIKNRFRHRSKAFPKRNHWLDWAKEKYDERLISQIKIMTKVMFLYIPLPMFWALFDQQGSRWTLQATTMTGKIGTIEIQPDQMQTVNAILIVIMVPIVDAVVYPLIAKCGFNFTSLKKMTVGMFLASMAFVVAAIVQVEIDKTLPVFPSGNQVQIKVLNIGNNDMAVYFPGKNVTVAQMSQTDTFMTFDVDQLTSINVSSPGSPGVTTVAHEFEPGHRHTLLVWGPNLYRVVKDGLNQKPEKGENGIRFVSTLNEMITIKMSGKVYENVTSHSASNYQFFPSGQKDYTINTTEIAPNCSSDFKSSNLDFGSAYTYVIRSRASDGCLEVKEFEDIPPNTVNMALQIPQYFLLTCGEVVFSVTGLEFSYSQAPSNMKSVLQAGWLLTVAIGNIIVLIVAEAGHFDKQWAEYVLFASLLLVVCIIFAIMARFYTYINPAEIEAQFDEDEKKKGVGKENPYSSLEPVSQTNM
Procedure, shortened: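 Rat PEPT1 (pPIC3.5K-rPept1) in GS115 His+Mut+ transformant, methanol-induced 20-24 hr in BMMY at 30°C, washed into 100 mM potassium phosphate pH 6.5. [3H]GlySar final 5.0 µM with inhibitor at 10 mM, 30 sec at 24°C. Counts taken by liquid scintillation after 24 hr standing. Values are vector-subtracted and given as % of buffer control. Mean ± SE, n=3.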

[5] = target: T3, Solute carrier family 15 member 1; assay: Drug uptake in Pichia pastoris GS115 expressing rat recombinant PEPT1 at 5 uM after 30s by dual-channel liquid scintillation counting analysis in presence of cefadroxil relative to control; details: in vivo, 0.5 min; procedure, shortened: as §1
[6] = target: T4, PEPT1 (Homo sapiens, UniProt P46059); assay: Drug uptake in Pichia pastoris GS115 expressing human recombinant PEPT1 at 5 uM after 30 mins by dual-channel liquid scintillation counting analysis relative to vector control; details: read-out: FC
T4 sequence (P46059 whole entry): T2 sequence (P46059 whole entry)
Procedure, shortened: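 5.0 µM radiolabelled substrate ([3H]GlySar or [14C]oseltamivir) is incubated 30 min at 24°C with induced transformants in 100 mM potassium phosphate pH 6.5. Cell-associated radioactivity is counted by scintillation after standing 24 h and normalised to OD600. Results are compared with pPIC3.5K vector-alone cells. Mean ± SE (n=6).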

## [3H]C(C(=O)O)N(C)C(=O)CN (stereo unspecified)
[1]
  Drug uptake: 16.7%
[2]
  Drug uptake: 130%
[3]
  Drug uptake: 1.9%
[4]
  Drug uptake: 91.5%
[5]
  Drug uptake: 23.1%
[6]
  uptake ratio at 0.5 h, 5 µM: 30
